Assay results: ChEMBL document CHEMBL4706530, “Synthesis, inhibitory activity and in silico docking of dual COX/5-LOX inhibitors with quinone and resorcinol core” (Eur J Med Chem, 2020)
Calls of active or inactive are those of the source.

Key:
[1] = biological target: T1, Prostaglandin G/H synthase 1 (Ovis aries, UniProt P05979); assay: Inhibition of ovine COX-1 assessed as reduction in PGE2 level using 10 uM arachidonic acid as substrate preincubated with enzyme for 5 mins followed by substrate addition and measured after 20 mins by ELISA
T1 sequence (P05979 whole entry): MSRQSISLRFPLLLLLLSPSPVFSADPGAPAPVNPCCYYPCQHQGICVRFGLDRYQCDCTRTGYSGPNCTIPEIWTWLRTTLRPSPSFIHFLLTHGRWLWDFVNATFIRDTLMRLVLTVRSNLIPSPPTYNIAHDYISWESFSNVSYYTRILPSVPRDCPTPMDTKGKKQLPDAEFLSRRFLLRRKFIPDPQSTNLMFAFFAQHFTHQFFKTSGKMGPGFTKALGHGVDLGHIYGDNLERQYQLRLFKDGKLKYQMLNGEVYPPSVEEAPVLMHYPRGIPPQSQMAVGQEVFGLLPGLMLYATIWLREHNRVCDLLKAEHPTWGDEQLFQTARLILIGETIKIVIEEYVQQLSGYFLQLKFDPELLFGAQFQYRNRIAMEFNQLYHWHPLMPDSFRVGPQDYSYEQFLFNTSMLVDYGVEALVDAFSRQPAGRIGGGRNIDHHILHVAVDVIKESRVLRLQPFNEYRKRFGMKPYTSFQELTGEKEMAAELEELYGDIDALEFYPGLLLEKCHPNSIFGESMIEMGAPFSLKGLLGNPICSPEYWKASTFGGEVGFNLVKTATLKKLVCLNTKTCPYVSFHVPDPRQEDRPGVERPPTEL
Summary of the method: (§1)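 Enzyme in 100 mM Tris pH 8.0 with 5 µM porcine hematin, 18 mM L-epinephrine and 50 µM Na2EDTA. Compound in DMSO (DMSO blank) 5 min at room temperature. Arachidonic acid (10 µM) added, 20 min at 37°C. Stopped with 10% formic acid, diluted 1:15, PGE2 measured by ELISA at 405 nm as % inhibition versus blank. At least three experiments in at least duplicate. Non-active below 50% inhibition at 20 µM.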

[2] = Selectivity index, ratio of IC50 for ovine COX-1 to IC50 for human recombinant COX-2
[3] = biological target: T2, Prostaglandin G/H synthase 2 (Homo sapiens, UniProt P35354); assay: Inhibition of human recombinant COX-2 assessed as reduction in PGE2 level using 10 uM arachidonic acid as substrate preincubated with enzyme for 5 mins followed by substrate addition and measured after 20 mins by ELISA
T2 sequence (P35354 whole entry): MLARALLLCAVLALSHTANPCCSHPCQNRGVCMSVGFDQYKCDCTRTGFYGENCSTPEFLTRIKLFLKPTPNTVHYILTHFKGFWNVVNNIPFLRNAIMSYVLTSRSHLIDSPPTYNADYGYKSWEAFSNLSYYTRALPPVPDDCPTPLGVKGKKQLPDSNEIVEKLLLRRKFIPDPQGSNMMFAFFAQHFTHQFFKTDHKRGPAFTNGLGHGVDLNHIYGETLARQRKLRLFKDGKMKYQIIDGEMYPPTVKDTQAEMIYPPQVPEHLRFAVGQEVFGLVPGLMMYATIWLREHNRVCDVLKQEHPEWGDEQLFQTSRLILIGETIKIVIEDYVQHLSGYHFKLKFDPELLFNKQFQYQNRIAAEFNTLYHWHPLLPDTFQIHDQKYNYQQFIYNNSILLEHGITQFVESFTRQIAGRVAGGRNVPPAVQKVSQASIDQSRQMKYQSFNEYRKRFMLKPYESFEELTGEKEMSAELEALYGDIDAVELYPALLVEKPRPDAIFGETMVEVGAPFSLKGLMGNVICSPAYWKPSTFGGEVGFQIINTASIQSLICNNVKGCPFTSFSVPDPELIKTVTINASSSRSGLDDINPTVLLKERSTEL

[4] = biological target: T3, Polyunsaturated fatty acid 5-lipoxygenase (Homo sapiens, UniProt P09917); assay: Inhibition of human recombinant 5-LOX assessed as reduction in LTB4 level using 800 uM arachidonic acid as substrate preincubated with enzyme for 10 mins followed by substrate addition and measured after 10 mins by ELISA
T3 sequence (P09917 whole entry): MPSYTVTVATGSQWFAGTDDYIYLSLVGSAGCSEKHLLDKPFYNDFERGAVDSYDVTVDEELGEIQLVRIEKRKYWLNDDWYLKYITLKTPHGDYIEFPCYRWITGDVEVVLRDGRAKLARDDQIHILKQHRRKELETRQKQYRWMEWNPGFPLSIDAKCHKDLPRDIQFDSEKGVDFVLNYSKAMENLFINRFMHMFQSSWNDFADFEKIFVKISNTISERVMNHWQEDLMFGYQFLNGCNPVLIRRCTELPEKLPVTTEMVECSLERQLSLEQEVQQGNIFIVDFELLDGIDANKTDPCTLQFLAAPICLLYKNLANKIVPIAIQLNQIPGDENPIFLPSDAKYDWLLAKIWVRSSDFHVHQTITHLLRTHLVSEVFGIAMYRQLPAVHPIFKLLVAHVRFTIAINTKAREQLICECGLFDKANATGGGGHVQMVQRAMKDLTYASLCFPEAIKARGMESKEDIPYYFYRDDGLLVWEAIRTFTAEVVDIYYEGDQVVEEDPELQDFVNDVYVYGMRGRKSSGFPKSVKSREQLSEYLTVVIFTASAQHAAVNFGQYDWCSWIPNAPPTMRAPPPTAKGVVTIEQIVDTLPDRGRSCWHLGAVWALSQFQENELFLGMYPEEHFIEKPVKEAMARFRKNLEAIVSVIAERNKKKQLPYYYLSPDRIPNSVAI
Summary of the method: (§2)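 Human recombinant 5-LOX, 1 unit per reaction, in PBS pH 7.4 containing 1 mM Na2EDTA and 200 µM ATP. Compound in DMSO (DMSO blank) held 10 min at 4°C. CaCl2 added, reaction started with arachidonic acid (800 µM solution) for 10 min at 37°C. Formic acid stop, 1:15 dilution, LTB4 measured by ELISA as % inhibition versus blank. At least three experiments in at least duplicate.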

[5] = Antioxidant activity assessed as radical scavenging activity measured after 30 mins by DPPH assay; format: functional
Summary of the method: (§3)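 Test compounds in methanol, two-fold serial dilution to final 3.125–400 µM, incubated 30 min with DPPH in methanol (stated final […]) at room temperature in the dark. Absorbance read at 517 nm. Trolox and L-ascorbic acid served as positive references. Activity expressed as EC50.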

[6] = biological target: T4, Prostaglandin G/H synthase 1 (Ovis aries) (UniProt P05979); assay: Inhibition of ovine COX-1 assessed as reduction in PGE2 level using 10 uM arachidonic acid as substrate at 20 uM preincubated with enzyme for 5 mins followed by substrate addition and measured after 20 mins by ELISA relative to control; settings: time 25.0 min; summary of the method: as §1
T4 sequence (whole entry): T1 sequence (P05979 whole entry)

[7] = biological target: T5, Prostaglandin G/H synthase 2 (Homo sapiens) (UniProt P35354); assay: Inhibition of human recombinant COX-2 assessed as reduction in PGE2 level using 10 uM arachidonic acid as substrate at 20 uM preincubated with enzyme for 5 mins followed by substrate addition and measured after 20 mins by ELISA relative to control; settings: time 25.0 min; summary of the method: as §1
T5 sequence (whole entry): T2 sequence (P35354 whole entry)

[8] = biological target: T6, Polyunsaturated fatty acid 5-lipoxygenase (Homo sapiens) (UniProt P09917); assay: Inhibition of human recombinant 5-LOX assessed as reduction in LTB4 level using 800 uM arachidonic acid as substrate at 5 uM preincubated with enzyme for 10 mins followed by substrate addition and measured after 10 mins by ELISA relative to control; settings: time 20.0 min
T6 sequence (whole entry): T3 sequence (P09917 whole entry)
Summary of the method: as §2, with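 “duplicate. Non-active cutoff below 50% inhibition at 5 µM.” for “duplicate.”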

[9] = biological target: T1, Prostaglandin G/H synthase 1; assay: Competitive inhibition of ovine COX-1 assessed as reduction in PGE2 level using 250 nM arachidonic acid as substrate preincubated with enzyme for 5 mins followed by substrate addition and measured after 20 mins by ELISA
Summary of the method: (§4)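 Substrate-dependence test. Enzyme in 100 mM Tris pH 8.0 with 5 µM porcine hematin, 18 mM L-epinephrine and 50 µM Na2EDTA. Compound in DMSO (DMSO blank) preincubated 5 min at room temperature. Arachidonic acid added to final 50, 250 or 1250 nM, then 20 min at 37°C. Stopped with 10% formic acid, diluted 1:15, PGE2 quantified by ELISA at 405 nm. Inhibition calculated versus blank at the same AA level.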

[10] = biological target: T1, Prostaglandin G/H synthase 1; assay: Competitive inhibition of ovine COX-1 assessed as reduction in PGE2 level using 50 nM arachidonic acid as substrate preincubated with enzyme for 5 mins followed by substrate addition and measured after 20 mins by ELISA; summary of the method: as §4
[11] = biological target: T1, Prostaglandin G/H synthase 1; assay: Competitive inhibition of ovine COX-1 assessed as reduction in PGE2 level using 1250 nM arachidonic acid as substrate preincubated with enzyme for 5 mins followed by substrate addition and measured after 20 mins by ELISA; summary of the method: as §4
[12] = Antioxidant activity assessed as radical scavenging activity at 400 uM measured after 30 mins by DPPH assay; format: functional; summary of the method: as §3
[13] = biological target: T3, Polyunsaturated fatty acid 5-lipoxygenase; assay: Inhibition of human recombinant 5-LOX assessed as reduction in LTB4 level using 5 to 80 uM arachidonic acid as substrate preincubated with enzyme for 10 mins followed by substrate addition and measured after 10 mins by ELISA
Summary of the method: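 Human recombinant 5-LOX, 1 unit per reaction, in PBS pH 7.4 with 1 mM Na2EDTA and 200 µM ATP. Compound in DMSO preincubated 10 min at 4°C. CaCl2 added, then arachidonic acid at final 5, 20 or 80 µM, 10 min at 37°C. Stopped with 10% formic acid, diluted 1:15, LTB4 measured by ELISA. Inhibition calculated versus blank at the matching AA level.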

Row | SMILES | IC50 [1] | Ratio IC50 [2] | IC50 [3] | IC50 [4] | other results
1 | COc1cc(O)cc(Br)c1O | 6110 nM | 1.27 | 4810 nM | 1140 nM | –
2 | Cc1c(C)c2c(c(C)c1O)CCC(C)(C(=O)O)O2 (configuration not stated) [TROLOX] | – | – | – | – | EC50 [5]: 32500 nM
3 | CCCCCc1cc(O)cc(OC)c1O | – | – | – | 940 nM | inhibition [6]: < 50%; inhibition [7]: < 50%
4 | CCCCCc1cc(O)cc(O)c1 [WHILE OLIVETOL] | 13600 nM | 0.79 | 17300 nM | – | inhibition [8]: < 50%
5 | COC1=CC(=O)C=C(Br)C1OC(C)=O (configuration not stated) | – | – | – | 170 nM | inhibition [6]: < 50%; EC50 [5]: 45600 nM; inhibition [7]: < 50%
6 | CCCCCc1cc(O)cc(OC)c1 | – | – | 15900 nM | – | inhibition [6]: < 50%; inhibition [8]: < 50%
7 | CCCCCCCCCCCCCC1=CC(=O)C=C(OC)C1=O | 250 nM | – | 880 nM | 1050 nM | –
8 | CCCCCCCCCCCCCCCC1=CC(=O)C=C(OC)C1=O | – | – | 8970 nM | 790 nM | inhibition [6]: < 50%
9 | CCCCCCCCCCCc1cc(O)cc(OC)c1O | 1070 nM | 1.95 | 550 nM | 280 nM | –
10 | CCCCCCCCCCCCCc1cc(OC(C)=O)cc(OC)c1OC(C)=O | – | – | – | 1020 nM | inhibition [6]: < 50%; inhibition [7]: < 50%
11 | COC1=CC(=O)C=C(Br)C1=O | 15600 nM | 3.47 | 4480 nM | 1670 nM | –
12 | CCCCCc1cccc(OC)c1O | 5420 nM | 1.17 | 4650 nM | 3720 nM | –
13 | CCCCCCCCCCCCCc1cc(O)cc(OC)c1O | 3380 nM | 2.18 | 1550 nM | 1490 nM | –
14 | CCCCCCCCCCCCCCCc1cc(O)cc(OC)c1O | 2650 nM | 0.98 | 2710 nM | 140 nM | –
15 | CCCCCC1=CC(=O)C=C(OC)C1=O [Primin] | 18900 nM | 9.96 | 1900 nM | 1370 nM | –
16 | CCCCCCCCCCCC1=CC(=O)C=C(OC)C1=O | 1070 nM | 1.88 | 570 nM | 340 nM | IC50 [9]: 2770 nM; IC50 [10]: 800 nM; IC50 [11]: > 20000 nM; Activity [12]: inactive; IC50 [13]: 710 nM
17 | CCCCCc1cc(OC(C)=O)cc(OC)c1OC(C)=O | – | – | – | 1090 nM | inhibition [6]: < 50%; inhibition [7]: < 50%
18 | CCCCCCCCCCCCCc1cc(O)cc(O)c1 | 2380 nM | 0.87 | 2740 nM | – | inhibition [8]: < 50%
19 | O=C1O[C@H]([C@@H](O)CO)C(O)=C1O [ASCORBIC ACID] | – | – | – | – | EC50 [5]: 31100 nM
20 | CCCCCCCCCCCCCCCc1cc(O)cc(O)c1 [CARDOL] | 5610 nM | 2.38 | 2360 nM | – | inhibition [8]: < 50%
21 | CCCCCC1=CC(=O)C=C(OC)C1=N | 15800 nM | 2.71 | 5820 nM | 1010 nM | –
